Source: the RNAGym collection of RNA variant scans (doi:10.1126/science.aae0568)
Variants at the floor of the assay were thinned out.

B1: tRNA (parent)
chain: GUUCCGUUGGCGUAAUGGUAACGCGUCUCCCUCCUAAGGAGAAGACUGCGGGUUCGAGUCCCGUACGGAACG

Variants of: B1
Test: yeast fitness relative to wild type (ratio to wild type); higher = fitter; tRNA-Arg(CCU), competitive growth, 37 C, YPD
Method in brief: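 The tRNA-Arg(CCU) gene variants were made by chemical synthesis with a 3% per-site mutation rate at 69 sites and inserted at the native genomic locus of Saccharomyces cerevisiae. After pooling, the strains were competed in YPD at 37°C for 24 hours in six parallel replicates. Gene amplicons from the start population and each end population were read by 100-nucleotide paired-end sequencing, and Darwinian fitness relative to wild type was taken from genotype frequency changes. Genotypes needed ≥ 100 starting reads, and estimates < 0.5 were set to 0.5.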

Row | Variant | yeast fitness
1 | C29U A40U G56C A69C | 0.519
2 | C29U A42C | 0.676
3 | C29U A42C A45C G50A | ≤ 0.5
4 | C29U A42C G67C | 0.505
5 | C29U A42G | 0.975
6 | C29U A42G U64C | 0.592
7 | C29U A42U | 0.769
8 | C29U A42U C61U C66A | ≤ 0.5
9 | C29U A42U C66A | 0.567
10 | C29U A42U U64C C66U A69U | ≤ 0.5
11 | C29U A43U C46A | 0.76
12 | C29U A43U C46A G50A C61G G68A | ≤ 0.5
13 | C29U A45C G67A | 0.536
14 | C29U A45G | 0.98
15 | C29U A45U | 0.928
16 | C29U A45U C61U | 0.644
17 | C29U A45U U54A | ≤ 0.5
18 | C29U A57G | 0.908
19 | C29U A57U C62A | ≤ 0.5
20 | C29U A65C | 0.751
21 | C29U A65G | 0.934
22 | C29U A70U | 0.827
23 | C29U C30A | 0.744
24 | C29U C30A A45C | 0.563

Row | Variant | yeast fitness
25 | C29U C30A G38A | ≤ 0.5
26 | C29U C30G | 0.716
27 | C29U C30G A70C | 0.536
28 | C29U C30U | 0.763
29 | C29U C30U C31G C34G A37C A45G | ≤ 0.5
30 | C29U C30U C61A | ≤ 0.5
31 | C29U C30U U32C C55G G58A U64A | ≤ 0.5
32 | C29U C30U U59A | ≤ 0.5
33 | C29U C31A A69U | 0.627
34 | C29U C31A C55U A57C | 0.62
35 | C29U C31A U53G | ≤ 0.5
36 | C29U C31G A37C G50A | ≤ 0.5
37 | C29U C31G C33A | 0.648
38 | C29U C31G C34A | ≤ 0.5
39 | C29U C31G C34G A37C C46A G50A A57U C66U | ≤ 0.5
40 | C29U C31G G44C | ≤ 0.5
41 | C29U C31U A42C A69C | 0.673
42 | C29U C31U A57C C62U | 0.558
43 | C29U C31U A70G | 0.726
44 | C29U C31U G67U | 0.593
45 | C29U C31U U54G | 0.522
46 | C29U C31U U59C C66U A70C | 0.55
47 | C29U C33A C34U C46G C66U | 0.56
48 | C29U C33A C34U C46G G52C | ≤ 0.5

Row | Variant | yeast fitness
49 | C29U C33A G63A A65C C66A | ≤ 0.5
50 | C29U C33A G63C A65C C66A | ≤ 0.5
51 | C29U C33G A40C A57G | ≤ 0.5
52 | C29U C33G G44C | ≤ 0.5
53 | C29U C33U | 0.826
54 | C29U C33U C61G | ≤ 0.5
55 | C29U C33U U54A G56A | ≤ 0.5
56 | C29U C34A A42U U47C | 0.64
57 | C29U C34G | 0.603
58 | C29U C34G A36C | ≤ 0.5
59 | C29U C34G A43U C62U | ≤ 0.5
60 | C29U C34G C55U C61G | 0.508
61 | C29U C34G G38C U54A A57C | ≤ 0.5
62 | C29U C34U | 0.716
63 | C29U C34U A57C G63A A70G | ≤ 0.5
64 | C29U C34U G39A G58A C60U | ≤ 0.5
65 | C29U C46G | 1.02
66 | C29U C46G U54C G56C | ≤ 0.5
67 | C29U C46U C66U | 0.63
68 | C29U C49A G68C | 0.584
69 | C29U C49G | 0.739
70 | C29U C49G G58C | ≤ 0.5
71 | C29U C49U C61A | ≤ 0.5
72 | C29U C49U C61U | 0.532

Row | Variant | yeast fitness
73 | C29U C49U U59A | ≤ 0.5
74 | C29U C55G | 0.614
75 | C29U C55U C66U | 0.58
76 | C29U C60A | 0.627
77 | C29U C60G | 0.515
78 | C29U C60G C62U | 0.546
79 | C29U C60U | 0.758
80 | C29U C61A | 0.611
81 | C29U C61G | 0.658
82 | C29U C61G A65U | ≤ 0.5
83 | C29U C62G | 0.656
84 | C29U C62U | 0.763
85 | C29U C66G | 0.732
86 | C29U G38A G48C C66U | ≤ 0.5
87 | C29U G38C A43U U53G G63C | ≤ 0.5
88 | C29U G38C A69U | 0.581
89 | C29U G38C G63A | ≤ 0.5
90 | C29U G39A C46A | 1.13
91 | C29U G41A | 0.731
92 | C29U G41C C62U | 0.552
93 | C29U G44A | 0.818
94 | C29U G44A A57G | 0.623
95 | C29U G44C G68A | 0.57
96 | C29U G48A | 0.986

Row | Variant | yeast fitness
97 | C29U G48A G56C | 0.536
98 | C29U G48C | 0.859
99 | C29U G48C G50A | ≤ 0.5
100 | C29U G48C G52A | 0.591
101 | C29U G48C G52A A69U | ≤ 0.5
102 | C29U G50C | 0.664
103 | C29U G50C C60A | ≤ 0.5
104 | C29U G50C U53C A57U C61G | ≤ 0.5
105 | C29U G50C U59A | 0.605
106 | C29U G51A G56A G63C | 0.528
107 | C29U G51C C55U | ≤ 0.5
108 | C29U G52A | 0.728
109 | C29U G56A | 0.765
110 | C29U G56A C66U | 0.619
111 | C29U G56C | 0.595
112 | C29U G58A | 1.02
113 | C29U G63A | 0.803
114 | C29U G63A A69U | 0.641
115 | C29U G63A G67A | 0.523
116 | C29U G67A A70U | 0.52
117 | C29U U32A | 0.83
118 | C29U U32A C33U G67U A70G | ≤ 0.5
119 | C29U U32C C46A | 0.521
120 | C29U U32G A43U G44C | ≤ 0.5

Row | Variant | yeast fitness
121 | C29U U35C A37C | ≤ 0.5
122 | C29U U35C A37C A65G C66A | ≤ 0.5
123 | C29U U35C A65U | ≤ 0.5
124 | C29U U35C C61G | 0.672
125 | C29U U35G C62U | ≤ 0.5
126 | C29U U47A A65C | ≤ 0.5
127 | C29U U53C | 0.843
128 | C29U U54C | 0.83
129 | C29U U59A | 0.701
130 | C29U U59C | 0.868
131 | C29U U59G C66U | 0.732
132 | C30A A36C G52A | ≤ 0.5
133 | C30A A36G | 0.819
134 | C30A A36U A42G | ≤ 0.5
135 | C30A A36U G38C C66A | 0.577
136 | C30A A36U G68A | 0.543
137 | C30A A37C A43U | 0.608
138 | C30A A37C C60A G67C | ≤ 0.5
139 | C30A A37G | 0.86
140 | C30A A37G C55U A57G U64A | ≤ 0.5
141 | C30A A40G | 0.979
142 | C30A A40G A42U C62A | ≤ 0.5
143 | C30A A40G A65G | 0.967
144 | C30A A40G C66A | ≤ 0.5

Row | Variant | yeast fitness
145 | C30A A40U | 0.819
146 | C30A A40U G41C C61G G63C | ≤ 0.5
147 | C30A A40U G51C C61U | 0.646
148 | C30A A42C A70C | 0.819
149 | C30A A42C G56A A57U | 0.558
150 | C30A A42G | 0.809
151 | C30A A42G G44A | 0.704
152 | C30A A42G G50A C62U | ≤ 0.5
153 | C30A A43C A65G | 0.97
154 | C30A A43G | 0.958
155 | C30A A43G A69U | 0.618
156 | C30A A43U | 0.936
157 | C30A A43U A65U | 0.608
158 | C30A A43U C55G G63C G67C | ≤ 0.5
159 | C30A A43U G58C U64G | ≤ 0.5
160 | C30A A45C C46U | 0.613
161 | C30A A45C C46U A57C | ≤ 0.5
162 | C30A A45G | 0.896
163 | C30A A45U | 0.997
164 | C30A A45U C49A G50A G63U A70U | ≤ 0.5
165 | C30A A45U C49A G51A C62G | ≤ 0.5
166 | C30A A45U C49A G63U A70U | 0.523
167 | C30A A57G | 0.74
